# From ChEMBL document CHEMBL5058577, “EUbOPEN Chemogenomics Library 2 (Multiplex)” (2022)
# Tested on: Fibroblast
# Assay: Multiplex assay against human fibroblast
# Type: toxicity, cell-based
# Procedure, shortened: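 At seeding, live cells were stained with Hoechst33342, BioTracker Green Microtubule Cytoskeleton Dye, MitoTracker Red and Annexin V Alexa Fluor 680. After compound addition they were imaged on a CQ1 microscope at 37°C and 5% CO2, and CellPathfinder machine-learning gating sorted them into Hoechst high-intensity objects or normal cells, with normal cells further split into healthy, pyknosed or fragmented nuclei and pyknosed cells into mitotic or apoptotic. Tubulin, mitochondrial-mass and membrane-permeability phenotypes are given as per cents of cells with healthy nuclei.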
# [1] = 12 h, 1 µM, compound concentration 1 uM, replicate 1
# [2] = 12 h, 1 µM, compound concentration 1 uM, replicate 2
# [3] = 12 h, 10 µM, compound concentration 10 uM, replicate 1
# [4] = 12 h, 10 µM, compound concentration 10 uM, replicate 2
# [5] = 24 h, 1 µM, compound concentration 1 uM, replicate 1
# [6] = 24 h, 1 µM, compound concentration 1 uM, replicate 2
# [7] = 24 h, 10 µM, compound concentration 10 uM, replicate 1
# [8] = 24 h, 10 µM, compound concentration 10 uM, replicate 2
# [9] = 48 h, 1 µM, compound concentration 1 uM, replicate 1
# [10] = 48 h, 1 µM, compound concentration 1 uM, replicate 2
# [11] = 48 h, 10 µM, compound concentration 10 uM, replicate 1
# [12] = 48 h, 10 µM, compound concentration 10 uM, replicate 2
structure (smiles),measurement,setting,value
CCn1c(-c2nc3cc(C(=O)N4CCCC(N)C4)ccc3n2C)cc2ccccc21.Cl (configuration not stated),Population Apoptotic (%),[1],63%
same,Population Fragmented Nuclei (%),[1],17%
same,Population Healthy Nuclei (%),[1],67%
same,Population Hoechst High Intensity Objects (%),[1],3%
same,Population Membrane Permeable-Phenotype (%),[1],0%
same,Population Mitochondria Different-Phenotype (%),[1],4%
same,Population Mitotic Cells (%),[1],36%
same,Population Normal (%),[1],96%
same,Population Pyknosed Nuclei (%),[1],15%
same,Population Tubulin-Different-Phenotype (%),[1],27%
same,Total Cell Count,[1],128
same,Population Apoptotic (%),[2],32%
same,Population Fragmented Nuclei (%),[2],21%
same,Population Healthy Nuclei (%),[2],54%
same,Population Hoechst High Intensity Objects (%),[2],5%
same,Population Membrane Permeable-Phenotype (%),[2],2%
same,Population Mitochondria Different-Phenotype (%),[2],17%
same,Population Mitotic Cells (%),[2],67%
same,Population Normal (%),[2],94%
same,Population Pyknosed Nuclei (%),[2],23%
same,Population Tubulin-Different-Phenotype (%),[2],41%
same,Total Cell Count,[2],167
same,Population Apoptotic (%),[3],41%
same,Population Fragmented Nuclei (%),[3],22%
same,Population Healthy Nuclei (%),[3],63%
same,Population Hoechst High Intensity Objects (%),[3],1%
same,Population Membrane Permeable-Phenotype (%),[3],0%
same,Population Mitochondria Different-Phenotype (%),[3],18%
same,Population Mitotic Cells (%),[3],58%
same,Population Normal (%),[3],98%
same,Population Pyknosed Nuclei (%),[3],14%
same,Population Tubulin-Different-Phenotype (%),[3],69%
same,Total Cell Count,[3],221
same,Population Apoptotic (%),[4],38%
same,Population Fragmented Nuclei (%),[4],32%
same,Population Healthy Nuclei (%),[4],37%
same,Population Hoechst High Intensity Objects (%),[4],3%
same,Population Mitochondria Different-Phenotype (%),[4],19%
same,Population Mitotic Cells (%),[4],61%
same,Population Normal (%),[4],96%
same,Population Pyknosed Nuclei (%),[4],29%
same,Population Tubulin-Different-Phenotype (%),[4],80%
same,Total Cell Count,[4],186
same,Population Apoptotic (%),[5],50%
same,Population Fragmented Nuclei (%),[5],22%
same,Population Healthy Nuclei (%),[5],68%
same,Population Hoechst High Intensity Objects (%),[5],0%
same,Population Membrane Permeable-Phenotype (%),[5],0%
same,Population Mitochondria Different-Phenotype (%),[5],5%
same,Population Mitotic Cells (%),[5],50%
same,Population Normal (%),[5],99%
same,Population Pyknosed Nuclei (%),[5],9%
same,Population Tubulin-Different-Phenotype (%),[5],30%
same,Total Cell Count,[5],127
same,Population Apoptotic (%),[6],55%
same,Population Fragmented Nuclei (%),[6],27%
same,Population Healthy Nuclei (%),[6],54%
same,Population Hoechst High Intensity Objects (%),[6],9%
same,Population Membrane Permeable-Phenotype (%),[6],3%
same,Population Mitochondria Different-Phenotype (%),[6],20%
same,Population Mitotic Cells (%),[6],44%
same,Population Normal (%),[6],90%
same,Population Pyknosed Nuclei (%),[6],17%
same,Population Tubulin-Different-Phenotype (%),[6],41%
same,Total Cell Count,[6],184
same,Population Apoptotic (%),[7],70%
same,Population Fragmented Nuclei (%),[7],22%
same,Population Healthy Nuclei (%),[7],66%
same,Population Hoechst High Intensity Objects (%),[7],3%
same,Population Membrane Permeable-Phenotype (%),[7],0%
same,Population Mitochondria Different-Phenotype (%),[7],22%
same,Population Mitotic Cells (%),[7],29%
same,Population Normal (%),[7],96%
same,Population Pyknosed Nuclei (%),[7],10%
same,Population Tubulin-Different-Phenotype (%),[7],76%
same,Total Cell Count,[7],231
same,Population Apoptotic (%),[8],59%
same,Population Fragmented Nuclei (%),[8],30%
same,Population Healthy Nuclei (%),[8],46%
same,Population Hoechst High Intensity Objects (%),[8],4%
same,Population Membrane Permeable-Phenotype (%),[8],2%
same,Population Mitochondria Different-Phenotype (%),[8],32%
same,Population Mitotic Cells (%),[8],40%
same,Population Normal (%),[8],95%
same,Population Pyknosed Nuclei (%),[8],23%
same,Population Tubulin-Different-Phenotype (%),[8],82%
same,Total Cell Count,[8],189
same,Population Apoptotic (%),[9],66%
same,Population Fragmented Nuclei (%),[9],23%
same,Population Healthy Nuclei (%),[9],67%
same,Population Hoechst High Intensity Objects (%),[9],2%
same,Population Membrane Permeable-Phenotype (%),[9],1%
same,Population Mitochondria Different-Phenotype (%),[9],3%
same,Population Mitotic Cells (%),[9],33%
same,Population Normal (%),[9],97%
same,Population Pyknosed Nuclei (%),[9],8%
same,Population Tubulin-Different-Phenotype (%),[9],29%
same,Total Cell Count,[9],137
same,Population Apoptotic (%),[10],51%
same,Population Fragmented Nuclei (%),[10],32%
same,Population Healthy Nuclei (%),[10],51%
same,Population Hoechst High Intensity Objects (%),[10],5%
same,Population Membrane Permeable-Phenotype (%),[10],2%
same,Population Mitochondria Different-Phenotype (%),[10],23%
same,Population Mitotic Cells (%),[10],48%
same,Population Normal (%),[10],94%
same,Population Pyknosed Nuclei (%),[10],15%
same,Population Tubulin-Different-Phenotype (%),[10],49%
same,Total Cell Count,[10],193
same,Population Apoptotic (%),[11],83%
same,Population Fragmented Nuclei (%),[11],19%
same,Population Healthy Nuclei (%),[11],72%
same,Population Hoechst High Intensity Objects (%),[11],3%
same,Population Membrane Permeable-Phenotype (%),[11],0%
same,Population Mitochondria Different-Phenotype (%),[11],22%
same,Population Mitotic Cells (%),[11],16%
same,Population Normal (%),[11],96%
same,Population Pyknosed Nuclei (%),[11],8%
same,Population Tubulin-Different-Phenotype (%),[11],85%
same,Total Cell Count,[11],232
same,Population Apoptotic (%),[12],60%
same,Population Fragmented Nuclei (%),[12],33%
same,Population Healthy Nuclei (%),[12],57%
same,Population Mitochondria Different-Phenotype (%),[12],16%
same,Population Mitotic Cells (%),[12],40%
same,Total Cell Count,[12],231
O=c1ccc2ccc(OCCCCN3CCN(c4cccc5sccc45)CC3)cc2[nH]1 [BREXPIPRAZOLE],Population Apoptotic (%),[1],56%
same,Population Fragmented Nuclei (%),[1],17%
same,Population Healthy Nuclei (%),[1],62%
same,Population Hoechst High Intensity Objects (%),[1],2%
same,Population Membrane Permeable-Phenotype (%),[1],0%
same,Population Mitochondria Different-Phenotype (%),[1],5%
same,Population Mitotic Cells (%),[1],44%
same,Population Normal (%),[1],97%
same,Population Pyknosed Nuclei (%),[1],20%
same,Population Tubulin-Different-Phenotype (%),[1],41%
same,Total Cell Count,[1],126
same,Population Apoptotic (%),[2],48%
same,Population Fragmented Nuclei (%),[2],33%
same,Population Healthy Nuclei (%),[2],44%
same,Population Hoechst High Intensity Objects (%),[2],5%
same,Population Membrane Permeable-Phenotype (%),[2],2%
same,Population Mitochondria Different-Phenotype (%),[2],15%
same,Population Mitotic Cells (%),[2],51%
same,Population Normal (%),[2],94%
same,Population Pyknosed Nuclei (%),[2],21%
same,Population Tubulin-Different-Phenotype (%),[2],73%
same,Total Cell Count,[2],169
same,Population Apoptotic (%),[3],68%
same,Population Fragmented Nuclei (%),[3],16%
same,Population Healthy Nuclei (%),[3],64%
same,Population Hoechst High Intensity Objects (%),[3],1%
same,Population Membrane Permeable-Phenotype (%),[3],0%
same,Population Mitochondria Different-Phenotype (%),[3],39%
same,Population Mitotic Cells (%),[3],31%
same,Population Normal (%),[3],98%
same,Population Pyknosed Nuclei (%),[3],19%
same,Population Tubulin-Different-Phenotype (%),[3],83%
same,Total Cell Count,[3],203
same,Population Apoptotic (%),[4],45%
same,Population Fragmented Nuclei (%),[4],30%
same,Population Healthy Nuclei (%),[4],49%
same,Population Hoechst High Intensity Objects (%),[4],11%
same,Population Membrane Permeable-Phenotype (%),[4],2%
same,Population Mitochondria Different-Phenotype (%),[4],25%
same,Population Mitotic Cells (%),[4],54%
same,Population Normal (%),[4],88%
same,Population Pyknosed Nuclei (%),[4],20%
same,Population Tubulin-Different-Phenotype (%),[4],81%
same,Total Cell Count,[4],243
same,Population Apoptotic (%),[5],56%
same,Population Fragmented Nuclei (%),[5],17%
same,Population Healthy Nuclei (%),[5],69%
same,Population Hoechst High Intensity Objects (%),[5],1%
same,Population Membrane Permeable-Phenotype (%),[5],0%
same,Population Mitochondria Different-Phenotype (%),[5],8%
same,Population Mitotic Cells (%),[5],43%
same,Population Normal (%),[5],98%
same,Population Pyknosed Nuclei (%),[5],13%
same,Population Tubulin-Different-Phenotype (%),[5],43%
same,Total Cell Count,[5],122
same,Population Apoptotic (%),[6],33%
same,Population Fragmented Nuclei (%),[6],32%
same,Population Healthy Nuclei (%),[6],52%
same,Population Hoechst High Intensity Objects (%),[6],3%
same,Population Membrane Permeable-Phenotype (%),[6],2%
same,Population Mitochondria Different-Phenotype (%),[6],14%
same,Population Mitotic Cells (%),[6],66%
same,Population Normal (%),[6],96%
same,Population Pyknosed Nuclei (%),[6],14%
same,Population Tubulin-Different-Phenotype (%),[6],76%
same,Total Cell Count,[6],173
same,Population Apoptotic (%),[7],58%
same,Population Fragmented Nuclei (%),[7],13%
same,Population Healthy Nuclei (%),[7],54%
same,Population Hoechst High Intensity Objects (%),[7],13%
same,Population Membrane Permeable-Phenotype (%),[7],0%
same,Population Mitochondria Different-Phenotype (%),[7],63%
same,Population Mitotic Cells (%),[7],41%
same,Population Normal (%),[7],86%
same,Population Pyknosed Nuclei (%),[7],31%
same,Population Tubulin-Different-Phenotype (%),[7],85%
same,Total Cell Count,[7],218
same,Population Apoptotic (%),[8],65%
same,Population Fragmented Nuclei (%),[8],30%
same,Population Healthy Nuclei (%),[8],40%
same,Population Hoechst High Intensity Objects (%),[8],19%
same,Population Mitochondria Different-Phenotype (%),[8],34%
same,Population Mitotic Cells (%),[8],34%
same,Population Normal (%),[8],80%
same,Population Pyknosed Nuclei (%),[8],28%
same,Population Tubulin-Different-Phenotype (%),[8],71%
same,Total Cell Count,[8],239
same,Population Apoptotic (%),[9],62%
same,Population Fragmented Nuclei (%),[9],24%
same,Population Healthy Nuclei (%),[9],62%
same,Population Hoechst High Intensity Objects (%),[9],4%
same,Population Membrane Permeable-Phenotype (%),[9],0%
same,Population Mitochondria Different-Phenotype (%),[9],10%
same,Population Mitotic Cells (%),[9],37%
same,Population Normal (%),[9],95%
same,Population Pyknosed Nuclei (%),[9],12%
same,Population Tubulin-Different-Phenotype (%),[9],52%
same,Total Cell Count,[9],133
same,Population Apoptotic (%),[10],60%
same,Population Fragmented Nuclei (%),[10],42%
same,Population Healthy Nuclei (%),[10],51%
same,Population Membrane Permeable-Phenotype (%),[10],1%
same,Population Mitochondria Different-Phenotype (%),[10],9%
same,Population Mitotic Cells (%),[10],40%
same,Population Pyknosed Nuclei (%),[10],5%
same,Population Tubulin-Different-Phenotype (%),[10],67%
same,Total Cell Count,[10],175
same,Population Apoptotic (%),[11],62%
same,Population Fragmented Nuclei (%),[11],18%
same,Population Healthy Nuclei (%),[11],50%
same,Population Hoechst High Intensity Objects (%),[11],34%
same,Population Membrane Permeable-Phenotype (%),[11],0%
same,Population Mitochondria Different-Phenotype (%),[11],60%
same,Population Mitotic Cells (%),[11],37%
same,Population Normal (%),[11],65%
same,Population Pyknosed Nuclei (%),[11],31%
same,Population Tubulin-Different-Phenotype (%),[11],88%
same,Total Cell Count,[11],208
same,Population Apoptotic (%),[12],44%
same,Population Fragmented Nuclei (%),[12],30%
same,Population Healthy Nuclei (%),[12],43%
same,Population Mitochondria Different-Phenotype (%),[12],20%
same,Population Mitotic Cells (%),[12],55%
same,Population Pyknosed Nuclei (%),[12],26%
same,Population Tubulin-Different-Phenotype (%),[12],55%
same,Total Cell Count,[12],317
